According to ChEMBL document CHEMBL1147233, “Chemistry and structure-activity relationship of HIV-1 integrase inhibitor integracide B and related natural products” (J Nat Prod, 2003):

Experiments:
[1] = Inhibition of DNAse
[2] = molecular target: T1, Human immunodeficiency virus type 1 integrase (Human immunodeficiency virus 1, UniProt Q7ZJM1); test: Inhibition of recombinant HIV1 integrase using preprocessed donor DNA treated after washing excess enzyme by strand transfer assay
In short: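 Integrase preincubated with preprocessed donor DNA, unbound enzyme washed off, then target DNA and inhibitor added together. Strand transfer product measured. Final DMSO 10%. IC50 from serial 2-fold dilutions run in duplicate or triplicate; values without error limits are the average of these.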

[3] = molecular target: T1, Human immunodeficiency virus type 1 integrase; test: Inhibition of recombinant HIV1 integrase using unprocessed donor DNA by coupled assay
In short: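 Unprocessed donor DNA and inhibitor incubated with recombinant integrase together for 30 min, then target DNA added; strand-transfer product measured. Final DMSO 10%. IC50 from serial 2-fold dilutions in duplicate or triplicate; values without error limits are the average of these.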

[4] = molecular target: Type II restriction enzyme EcoRI (Escherichia coli, UniProt P00642); test: Inhibition of Escherichia coli ECOR1
[5] = tested on: Human immunodeficiency virus 1; test: Antiviral activity against HIV1 infected in human H9 cells; type: functional; conditions: Human immunodeficiency virus 1, H9; read-out: CIC95
In short: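 Multiple-cycle viral spread assay in HIV-1-infected H9 T-lymphoid cells; value is CIC95, the concentration giving >95% protection from viral infection.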

[6] = molecular target: T1, Human immunodeficiency virus type 1 integrase; test: Inhibition of HIV1 integrase assessed as inhibition of 3'-end processing reaction
In short: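 Specific 3′-end processing of LTR donor-sequence oligonucleotide substrates, run with […]. IC₅₀ values without error limits are the average of duplicate or triplicate data sets.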

[7] = molecular target: T1, Human immunodeficiency virus type 1 integrase; test: Inhibition of recombinant HIV1 integrase using preprocessed donor DNA by assembly assay
In short: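 Recombinant integrase and inhibitor were incubated with preprocessed donor DNA, unbound integrase was washed off, then target DNA was added. The read-out is the strand-transfer product. Final DMSO was 10%. IC₅₀ came from 2-fold dilution series run in duplicate or triplicate.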

[8] = molecular target: T1, Human immunodeficiency virus type 1 integrase; test: Inhibition of HIV1 integrase-mediated preintegration complex formation by Southern blotting
In short: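 Preintegration complexes were isolated from HIV-1-infected cells, partially purified and used in an integration reaction. Products were analysed by Southern blotting and quantified by phosphorimaging. IC₅₀ values without error limits are the average of duplicate or triplicate data sets.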

Chain of Type II restriction enzyme EcoRI (P00642 whole entry): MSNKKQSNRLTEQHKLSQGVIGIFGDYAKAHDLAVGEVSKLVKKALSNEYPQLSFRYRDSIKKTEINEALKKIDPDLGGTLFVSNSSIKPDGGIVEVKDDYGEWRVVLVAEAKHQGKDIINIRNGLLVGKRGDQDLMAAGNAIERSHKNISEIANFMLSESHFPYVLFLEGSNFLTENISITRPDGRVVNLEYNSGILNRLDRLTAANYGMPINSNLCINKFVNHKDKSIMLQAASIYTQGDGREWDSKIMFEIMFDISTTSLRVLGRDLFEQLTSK
T1 sequence (Q7ZJM1 whole entry): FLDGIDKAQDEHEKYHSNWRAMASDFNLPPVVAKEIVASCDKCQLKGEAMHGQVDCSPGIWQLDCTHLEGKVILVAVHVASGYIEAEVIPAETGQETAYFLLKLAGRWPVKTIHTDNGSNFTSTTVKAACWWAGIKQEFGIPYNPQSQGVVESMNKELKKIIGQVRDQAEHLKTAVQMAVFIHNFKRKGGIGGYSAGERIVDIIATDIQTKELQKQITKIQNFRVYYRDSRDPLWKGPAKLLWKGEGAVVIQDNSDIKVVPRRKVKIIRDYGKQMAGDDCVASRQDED

Row | Structure (SMILES) | IC50 [1] [µM] | IC50 [2] [µM] | IC50 [3] [µM] | IC50 [4] [µM] | IC95 [5] [µM] | IC50 [6] [µM] | IC50 [7] [µM] | IC50 [8] [µM]
1 | C=C(CC[C@@H](C)[C@H]1CC=C2C3=C([C@@H](O)[C@H](OC(C)=O)[C@@]21C)[C@@]1(C)C[C@@H](OC(=O)CCC(=O)O)[C@H](O)C(C)(C)[C@@H]1CC3)C(C)C | > 50 | 12 | 3 | > 50 | 6 | – | – | –
2 | C=C(CC[C@@H](C)[C@H]1CC=C2C3=C([C@@H](O)[C@H](OC(C)=O)[C@@]21C)[C@@]1(C)C[C@@H](O)[C@H](OC(=O)CN)C(C)(C)[C@@H]1CC3)C(C)C | > 50 | > 50 | 18 | > 50 | – | – | – | –
3 | CC(=O)O[C@H]1[C@H](O)C2=C(CC[C@H]3C(C)(C)[C@@H](OS(=O)(=O)O)[C@H](OC(=O)CCCCCCCCCCCCCCCO)C[C@]23C)[C@@H]2CC[C@H]([C@H](C)CCC3(C(C)(C)O)CO3)[C@]21C (stereo partly specified) | > 50 | 5.6 | 5.6 | > 50 | > 50 | 2 | 12 | 50
4 | CC(=O)O[C@H]1[C@H](O)C2=C(CC[C@H]3C(C)(C)[C@@H](OS(=O)(=O)O)[C@H](OC(=O)CCCCCCCCCCCCCCCO)C[C@]23C)C2=CC[C@H]([C@H](C)CCC3(C(C)(C)O)CO3)[C@]21C (stereo partly specified) | > 50 | 14 | 5 | > 50 | 6 | 10 | – | –
5 | C=C(CC[C@@H](C)[C@H]1CC[C@H]2C3=C([C@@H](O)[C@H](OC(C)=O)[C@]12C)[C@@]1(C)C[C@@H](O)[C@H](OS(=O)(=O)O)C(C)(C)[C@@H]1CC3)C(C)C | > 50 | 15 | 5 | > 50 | 50 | 5 | 10 | 30
6 | C=C(CC[C@@H](C)[C@H]1CC=C2C3=C([C@@H](O)[C@H](OC(C)=O)[C@@]21C)[C@@]1(C)C[C@@H](O)[C@H](OC(=O)CCC(=O)O)C(C)(C)[C@@H]1CC3)C(C)C | > 50 | 12 | 3 | > 50 | 6 | 5 | – | –
7 | C[C@H](CCC(O)C(C)(C)O)[C@H]1CC[C@@]2(C)C3=C(CC[C@]12C)[C@@]1(C)C[C@@H](OC(=O)CC(C)(O)CC(=O)O)C(=O)C(C)(C)[C@@H]1CC3 (stereo partly specified) [CLAVARIC ACID] | > 50 | 85 | 47 | > 50 | – | – | – | –
8 | C[C@H](CCC(O)C(C)(C)O)[C@H]1CC[C@@]2(C)C3=C(CC[C@]12C)[C@@]1(C)C[C@@H](O)C(=O)C(C)(C)[C@@H]1CC3 (stereo partly specified) [CLAVARINONE] | > 50 | > 100 | 68 | > 50 | – | – | – | –
9 | C=C(CC[C@@H](C)[C@H]1CC=C2C3=C([C@@H](O)[C@H](OC(C)=O)[C@@]21C)[C@@]1(C)C[C@@H](O)[C@H](OS(=O)(=O)O)C(C)(C)[C@@H]1CC3)C(C)C [INTEGRACIDE A] | > 50 | 9 | 4 | > 50 | 25 | 5 | – | 50
10 | C=C(CC[C@@H](C)[C@H]1CC=C2C3=C([C@@H](O)[C@H](OC(C)=O)[C@@]21C)[C@@]1(C)C[C@@H](O)[C@H](O)C(C)(C)[C@@H]1CC3)C(C)C [INTEGRACIDE B] | > 50 | > 100 | 82 | > 50 | – | – | – | –
